Reference: PMC9075506 (RSC Advances, 2019)
Like-named read-outs stand apart in the source and are kept apart here.

How the values were obtained:
[1] = normal rats, oral administration of PLA, tissue distribution; cited from earlier work
[2] = type: in vitro ADME, rat; details: n = 3; for Stability, autosampler (20 °C, 4 h), RE: processed rat plasma; for Stability, long-term (−80 °C, 30 d), RE / Stability, short-term (4 °C, 48 h), RE / Stability, three freeze–thaw cycles, RE: rat plasma
In short: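 Plasma (50 μL) precipitated with methanol/acetonitrile (1:1) containing internal standard (10 ng mL−1), vortexed 3 min, centrifuged 12 000 g for 10 min. Supernatant was run on C18 UFLC with a 0.1% formic acid/acetonitrile gradient at 0.5 mL min−1, detected by positive-ESI MRM. Quantified by analyte/IS peak-area ratio against a 1/x2-weighted linear calibration; accuracy given as RE (%).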

[3] = Pharmacokinetic study in 6-OHDA-induced PD rats after oral administration; type: in vivo; details: rat, plasma
[4] = Pharmacokinetic study in sham rats after oral administration of PLA; type: in vivo; details: rat, plasma, 50 mg/kg
[5] = high QC: spiked 160 ng mL^−1 (PLTR 4000 ng mL^−1)
[6] = low QC: spiked 0.6 ng mL^−1 (PLTR 15 ng mL^−1)
[7] = medium QC: spiked 10 ng mL^−1 (PLTR 250 ng mL^−1)

Stability, autosampler (20 °C, 4 h), RE [2, 5]	Stability, autosampler (20 °C, 4 h), RE [2, 6]	Stability, autosampler (20 °C, 4 h), RE [2, 7]	Stability, long-term (−80 °C, 30 d), RE [2, 5]	Stability, short-term (4 °C, 48 h), RE [2, 5]	Stability, three freeze–thaw cycles, RE [2, 5]	Stability, long-term (−80 °C, 30 d), RE [2, 6]	Stability, short-term (4 °C, 48 h), RE [2, 6]	Stability, three freeze–thaw cycles, RE [2, 6]	Stability, long-term (−80 °C, 30 d), RE [2, 7]	Stability, short-term (4 °C, 48 h), RE [2, 7]	Stability, three freeze–thaw cycles, RE [2, 7]	AUC(0-t) ([3]; 50 mg/kg)	Cmax ([3]; 50 mg/kg)	MRT ([3]; 50 mg/kg)	Tmax ([3]; 50 mg/kg)	half-life ([3]; 50 mg/kg)	Cmax [4]	MRT [4]	Tmax [4]	Structure (SMILES)	other results
−5.63%	−4.78%	5.33%	−1.04%	−3.75%	0.63%	−4.78%	−9.22%	−12.61%	8.00%	7.33%	6.67%	242 ± 57.2 ng·h/mL	97.3 ± 18 ng/mL	2.98 ± 0.84 h	0.45 ± 0.21 h	2.42 ± 1.23 h	89.1 ± 41.7 ng/mL	4.6 ± 1.33 h	0.45 ± 0.11 h	CC(C)CNC(=O)/C=C/C=C/c1ccc2c(c1)OCO2 [PPL, piperlonguminine]	Crossing of the blood–brain barrier [1]: could cross the blood–brain barrier; AUC(0-inf) ([3]; 50 mg/kg): 245 ± 57.5 ng·h/mL; AUC(0-inf) [4]: 318 ± 123 ng·h/mL; AUC(0-t) [4]: 302 ± 116 ng·h/mL; half-life [4]: 3.68 ± 1.32 h
−5.00%	−2.67%	7.67%	0.21%	−2.92%	0.42%	−7.44%	−4.06%	−5.06%	10.33%	11.33%	9.67%	9700 ± 2670 ng·h/mL	978 ± 214 ng/mL	5.99 ± 0.63 h	4 ± 1.41 h	3.65 ± 3.45 h	1000 ± 146 ng/mL	6.83 ± 0.44 h	4.8 ± 2.28 h	O=C(/C=C/C=C/c1ccc2c(c1)OCO2)N1CCCCC1 [PPR, piperine]	Crossing of the blood–brain barrier [1]: could cross the blood–brain barrier; AUC(0-inf) ([3]; 25 mg/kg): 7120 ± 1770 ng·h/mL; AUC(0-t) ([3]; 25 mg/kg): 7110 ± 1770 ng·h/mL; Cmax ([3]; 25 mg/kg): 825 ± 241 ng/mL; MRT ([3]; 25 mg/kg): 6.27 ± 0.56 h; Tmax ([3]; 25 mg/kg): 2.95 ± 2.06 h; half-life ([3]; 25 mg/kg): 2.41 ± 0.34 h; half-life [4]: 3.4 ± 2.15 h
−9.38%	−2.28%	7.33%	−6.25%	−8.33%	−4.79%	0.94%	−3.50%	4.67%	6.33%	10.00%	7.33%	136 ± 45.6 ng·h/mL	123 ± 57.6 ng/mL	2.43 ± 1.52 h	0.18 ± 0.09 h	2.8 ± 1.71 h	160 ± 120 ng/mL	3.72 ± 1.3 h	0.18 ± 0.09 h	O=C(/C=C/CCc1ccc2c(c1)OCO2)N1CCCCC1 [PPRA, piperanine]	AUC(0-inf) ([3]; 50 mg/kg): 137 ± 45.3 ng·h/mL; AUC(0-inf) [4]: 230 ± 150 ng·h/mL; AUC(0-t) [4]: 225 ± 155 ng·h/mL; half-life [4]: 4.16 ± 1.32 h
